RAM inhibit = inhibitors of the yeast RAM network; S. cerevisiae dse1pr::URA3 reporter, 5-FOA growth OD615, 2 d; analog-sensitive cbk1-as2 kinase mutant strain; inhibition, % at 50 µM; actives 1.8% (n = 190,000); AID 868;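 active means inhibition above a set limit, 3 SD over mean compound inhibition, cut at about 8.4% in these data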;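 further: 0% = DMSO-only wells with no growth and 100% = 10 µM 1-NA-PP1 full growth; inhibition rescues growth on 5-FOA so higher OD means more RAM inhibition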
WT yeast gro inh = growth inhibition of WT yeast, mitochondrial fusion screen; mitochondrial fusion phenotypic screen, WT strain; inhibition, % at 10 µM; actives 2.1% (n = 190,000); AID 1362; in the data active means inhibition above about 58%; tested in S. cerevisiae
BB579 growth dn = reduces growth of yeast BB579 in restrictive medium. S. cerevisiae BB579 growth, OD615, 48 h. inhibition, % at 10 µM. actives 0.51% (n = 140,000);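 active means inhibition above a set limit, 3 SD over the mean compound inhibition, cut at about 44% in these data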
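System: DeaD yeast strain BB579; buffer or medium: CSMM-D dextrose restrictive medium; technique: OD at 615 nm; schedule: 4 h cell preincubation, 48 h compound exposure, 30 °C humidified; doses: single 10 µM dose; controls: amphotericin B 10 µg/mL, positive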
KCC2 mod = KCC2 (human) Cl- transport modulation | Q9H2X9 | KCC2 cells, thallium flux FluoZin-2 fluorescence | B-score of Tl+ flux slope (higher = more flux/activation; lower = inhibition) at 10 µM | actives 2.2% (n = 190,000);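 active means thallium flux slope and its plate-corrected score both differing from the plate sample mean at a set confidence after two filtering rounds, in either direction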;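 further: slope of fluorescence scaled to starting intensity during 10 to 20 s after thallium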
Target sequence (Q9H2X9 whole entry, looked up): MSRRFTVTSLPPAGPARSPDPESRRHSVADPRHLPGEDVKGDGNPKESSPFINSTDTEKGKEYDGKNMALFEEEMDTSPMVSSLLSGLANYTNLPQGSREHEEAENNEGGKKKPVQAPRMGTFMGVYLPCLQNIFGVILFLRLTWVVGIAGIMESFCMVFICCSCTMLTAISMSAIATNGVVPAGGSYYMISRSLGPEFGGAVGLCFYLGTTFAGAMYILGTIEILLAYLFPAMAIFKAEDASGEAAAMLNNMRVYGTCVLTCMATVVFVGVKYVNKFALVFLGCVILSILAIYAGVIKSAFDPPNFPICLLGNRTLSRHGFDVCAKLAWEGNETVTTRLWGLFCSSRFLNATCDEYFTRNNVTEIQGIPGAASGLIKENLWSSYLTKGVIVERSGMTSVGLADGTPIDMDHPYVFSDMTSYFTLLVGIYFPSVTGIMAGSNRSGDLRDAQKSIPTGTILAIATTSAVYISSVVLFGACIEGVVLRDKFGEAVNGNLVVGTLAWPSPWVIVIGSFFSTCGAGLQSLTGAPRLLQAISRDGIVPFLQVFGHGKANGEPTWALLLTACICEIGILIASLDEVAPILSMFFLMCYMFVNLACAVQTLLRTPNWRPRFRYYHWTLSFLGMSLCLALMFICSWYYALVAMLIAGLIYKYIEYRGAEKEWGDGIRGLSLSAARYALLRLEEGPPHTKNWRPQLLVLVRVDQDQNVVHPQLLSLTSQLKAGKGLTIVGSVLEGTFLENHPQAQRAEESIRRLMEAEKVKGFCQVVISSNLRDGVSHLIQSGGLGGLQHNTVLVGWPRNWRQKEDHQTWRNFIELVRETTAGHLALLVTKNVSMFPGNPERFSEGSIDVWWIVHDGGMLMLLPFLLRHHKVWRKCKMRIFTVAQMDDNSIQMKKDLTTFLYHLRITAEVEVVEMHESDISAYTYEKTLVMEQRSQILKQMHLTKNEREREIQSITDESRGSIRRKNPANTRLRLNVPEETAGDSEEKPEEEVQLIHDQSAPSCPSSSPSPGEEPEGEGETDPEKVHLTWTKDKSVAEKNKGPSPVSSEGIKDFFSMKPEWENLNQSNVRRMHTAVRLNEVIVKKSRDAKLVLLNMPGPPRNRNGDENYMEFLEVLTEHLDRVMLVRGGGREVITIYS
Yeast life ext = yeast lifespan extension. actives 0.68% (n = 130,000). inhibition of the nicotinamide effect, % at 10 µM. S. cerevisiae growth with nicotinamide, OD615; deaD strain in restrictive glucose medium;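 active means inhibition above a set limit, placed 3 SD over the median of all compounds, cut at about 26% in these data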;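 further: 0% = nicotinamide-treated wells and 100% = cells grown without nicotinamide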
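System: Modified budding yeast, DeaD strain | Buffer or medium: Restrictive glucose medium | Also added: 1.5 mM nicotinamide | Doses: 10 µM single point, 0.25% DMSO | Schedule: 48 h compound exposure at 30 °C, humidified | Detection: Absorbance at 615 nm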
An asterisk follows results filed as active; i = inactive; x = not tested or not shown. Compounds with a hit are over-represented: about 5.5% of the library has one in this group of screens.

SMILES	RAM inhibit	WT yeast gro inh	BB579 growth dn	KCC2 mod	Yeast life ext
O=C(NNc1ccc(Cl)cc1)c1c(F)cccc1Cl	x	x	x	0.437	x
Cc1ccc(Oc2cc(NC(=O)CCCn3nc([N+](=O)[O-])cc3C)cc([N+](=O)[O-])c2)cc1	9.5*	37.2	-41.3	-0.255	0.5
Cn1c(=O)c2c([nH]c(OCc3ccc(Cl)cc3Cl)[n+]2Cc2ccc(F)cc2)n(C)c1=O	x	x	x	1.51	x
CCCCC(=Nc1ccccc1OC)C1=C(O)CC(c2ccccc2)CC1=O (configuration not stated)	-1.6	-1.3	17.1	-1.74	66.5*
COc1cc(OC)cc(-c2nc(-c3cccs3)no2)c1	9.8*	-8.5	x	0.311	x
COc1cc(NC(=S)N2CCN(c3ccccn3)CC2)cc(OC)c1	1.0	2.1	-15.9	-0.689	2.4
CCOC(=O)/C(C#N)=C/c1cc2ccc(C)cc2nc1Cl	2.5	2.9	-6.8	1.03	32.3*
Cc1nc(CS(=O)(=O)c2ccccn2)sc1C(=O)NNC(=O)c1ccc(Cl)cc1	x	x	x	0.301	x
CC1C/C(=N\NC(=S)NC(C)C)CC(C)(C)C1 (configuration not stated)	1.9	65.0*	-28.6	x	-6.8
COC(=O)c1sc(-c2ccccc2)cc1NC(=O)c1cc(OC)cc(OC)c1	8.8*	-12.2	-42.0	0.0842	10.4
C=CCn1c(SCC(=O)Nc2cc(OC)c(NC(=O)c3ccco3)cc2OC)nnc1-c1ccncc1	8.6*	-24.5	-3.9	-0.282	x
CCCCCCCOC(=O)c1nc(Cl)c(Cl)c(N)c1Cl	4.4	85.3*	-48.8	-0.0611	-5.8
CCCCOc1ccc(C(=O)N2CCCCCC2)cc1	-0.3	-4.9	-4.6	0.492	-2.7
Cc1ccccc1CN1CCSc2sccc2C1=O	1.1	-1.6	x	-1.18	x
CC1=CC(=O)c2ccccc2C1=O	0.0	47.3	67.7*	0.148	12.1
CCCOc1cccc(C2C(C(=O)c3cccs3)=C(O)C(=O)N2Cc2cccnc2)c1 (configuration not stated)	x	x	x	-0.99	x
Cc1ccc(N(CC(N)=O)C2SC(=O)N(Cc3ccccc3)C2=O)cc1 (configuration not stated)	9.4*	-22.5	-23.1	x	-5.2
O=C(NC(=S)Nc1ccc(C(F)(F)F)cc1)c1csnn1	1.4	2.8	x	66.6*	x
O=[N+]([O-])c1cc([N+](=O)[O-])c(N2CCCCCC2)cc1NCCO	0.7	80.2*	-23.4	x	-13.8
O=C(Cc1cccs1)NNC(=S)NCc1ccc(Cl)cc1	4.4	-0.4	-46.4	-1.55	-13.6
COc1ccc(C(=O)CSc2n[nH]c(C)n2)cc1[N+](=O)[O-]	1.8	4.9	x	0.982	x
CCOc1ccc(NS(=O)(=O)c2ccc(NS(=O)(=O)c3ccc(SC)cc3)cc2)cc1	8.9*	14.1	-69.6	0.549	7.4
CSc1nc2ccc(NS(=O)(=O)c3c(Cl)cccc3Cl)cc2s1	4.6	67.1*	-34.6	-2.37	-3.8
CCOC(=O)C(CC)(CC)C(=O)/C=C/c1cccc(Br)c1	x	x	x	-1.09	x
Cc1cccc(NC(=S)NC2CCCCC2)n1	0.8	68.0*	x	0.585	x
SMILES	RAM inhibit	WT yeast gro inh	BB579 growth dn	KCC2 mod	Yeast life ext
S=C(Nc1ccc(Nc2ccccc2)cc1)NC1CCCCCC1	2.3	80.5*	x	-0.0298	x
CCS(=O)(=O)c1c([N+](=O)[O-])ncn1C	1.6	-9.5	-26.0	0.315	5.9
O=C(NC(=S)Nc1ccccc1F)c1ccc(Br)o1	1.4	8.1	x	i	x
O=C(CCSc1nc(-c2ccco2)cc(C(F)(F)F)n1)NCCc1ccccc1	9.9*	5.7	-73.7	-3.11*	-8.7
COc1cc(/C=N/NC(=O)CCc2ccccc2)ccc1O	2.9	70.2*	-52.0	-0.198	-14.8
CCOC(=O)c1sc(NC(=O)CSc2nc(-c3ccco3)cc(C(F)(F)F)n2)c(C(=O)OC(C)C)c1C	x	x	x	-0.0925	x
Clc1ccc(-c2nc3cnccn3c2NC2CCCC2)cc1	2.0	68.1*	9.1	-0.12	-6.3
Cc1cccc(CN2CCN(C(c3ccccc3)c3ccc(Cl)cc3)CC2)c1 (configuration not stated)	-1.4	65.8*	1.4	0.402	1.9
CNc1ccccc(-c2ccc3cc4c(cc3n2)OCO4)c1=O	0.4	-1.2	-19.4	-0.943	3.0
Cc1ccc(NCC(=O)N/N=C/c2cccc(Oc3ccccc3)c2)cc1	10.3*	39.1	-26.3	-0.195	-6.1
O=C(COc1cccnc1[N+](=O)[O-])Nc1cccc(S(=O)(=O)N2CCCCC2)c1	1.3	4.3	-37.2	0.104	0.7
C=CCN=c1scc(-c2ccc(F)cc2)n1/N=C/c1ccccn1	1.3	38.8	-44.9	-4.17	-6.0
Cc1ccc(NC(=S)N(CCCN2CCCC2)Cc2cccn2Cc2ccc(Cl)cc2)cc1Cl	3.9	77.4*	x	-0.193	x
Cc1nc2cc3ccccc3cc2c(=O)[nH]1	-1.1	10.5	45.4*	-0.6	-16.2
O=C(CSc1nc2cc(Cl)ccc2o1)NCCc1ccccc1	1.7	68.1*	-33.8	-0.447	-11.0
CC(/C=N/NC(=S)Nc1cccc(S(=O)(=O)N(C)C)c1)c1ccccc1 (configuration not stated)	0.5	-13.2	-10.4	0.555	-3.3
CCn1c(Cn2nnc(-c3ccccc3)n2)nnc1SCC(=O)N1CCOCC1	0.7	3.6	3.5	-0.81	-6.0
CCOc1ccc(NC(=S)N(Cc2ccc(N(C)C)cc2)Cc2ccco2)cc1	2.4	59.0*	-13.8	-1.89	-12.1
CCc1ccc(Nc2cnn(-c3nc4ccccc4s3)c(=O)c2Cl)cc1	0.7	62.8*	-24.7	-0.881	-0.9
O=c1c(C(c2ccc(F)cc2)c2c(O)nc3n(c2=O)CCS3)c(O)nc2n1CCS2	x	x	x	-0.188	x
C=CCn1c(SCc2nc3ccccc3c(=O)[nH]2)nc2sc3c(c2c1=O)CCCC3	x	x	x	0.986	x
CC(NCc1cc(Br)ccc1OCC(=O)NCc1ccccc1)c1ccccc1 (configuration not stated)	1.7	0.6	x	-1.03	x
CCN(CC)S(=O)(=O)c1c(OC)cc(C)c(Cl)c1C	1.8	-16.3	x	-0.113	x
CS(=O)(=O)c1ccc(S(=O)CC(=O)Oc2ccc(Cl)cc2)c([N+](=O)[O-])c1 (configuration not stated)	6.3	-6.0	x	-2.23	x

Assay outcomes deposited in PubChem BioAssay by several laboratories.
